Assays:
[1] = target: T1, RNA-directed RNA polymerase (Hepacivirus hominis, UniProt O39930); test: Inhibition of HCV 2a NS5B RNA dependent RNA polymerase; parameters: species or system Hepatitis C virus subtype 2a
Summary of the method: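 IC50 from the mean of four independent experiments; standard deviations within 30% of the mean.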

[2] = target: Human immunodeficiency virus type 1 reverse transcriptase (Human immunodeficiency virus 1, UniProt Q72547); test: Inhibition of HIV reverse transcriptase
Cytochrome P450 3A4 = Cytochrome P450 3A4 (Homo sapiens, UniProt P08684); test: Induction of CYP450 3A4; assay type: ADME
Sequence of Cytochrome P450 3A4 (P08684 whole entry): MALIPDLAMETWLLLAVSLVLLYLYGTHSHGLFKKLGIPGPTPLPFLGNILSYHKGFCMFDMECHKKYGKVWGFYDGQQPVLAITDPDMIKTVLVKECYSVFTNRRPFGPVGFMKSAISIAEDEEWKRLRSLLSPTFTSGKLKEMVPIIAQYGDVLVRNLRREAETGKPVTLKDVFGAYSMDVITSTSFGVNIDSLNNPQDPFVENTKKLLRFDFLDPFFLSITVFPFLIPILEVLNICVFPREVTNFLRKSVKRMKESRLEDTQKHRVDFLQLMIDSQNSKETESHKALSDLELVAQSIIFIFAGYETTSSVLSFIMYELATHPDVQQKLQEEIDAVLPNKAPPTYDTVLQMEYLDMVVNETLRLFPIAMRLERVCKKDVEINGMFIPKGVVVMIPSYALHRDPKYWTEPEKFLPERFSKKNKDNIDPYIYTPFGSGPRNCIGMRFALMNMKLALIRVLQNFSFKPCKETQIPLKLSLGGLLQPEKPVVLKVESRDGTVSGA

DNA polymerase beta = DNA polymerase beta (Homo sapiens, UniProt P06746); test: Inhibition of DNA polymerase beta
[3] = Therapeutic index, CC50 for viability of Huh5-2 cells/EC50 for inhibition of HCV subgenomic RNA replication; assay type: cell-based, Huh-5-2; conditions: human, read-out: Ratio CC50/EC50
[4] = Plasma concentration in rat at 30 mg/kg, po after 2 hrs; assay type: ADME, organism-based; parameters: dose 30 mg/kg, route oral
Summary of the method: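 Rats dosed orally at 30 mg/kg; plasma sampled at 1 and 2 h; n = 2 or 3.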

Hepatitis C virus = test: Inhibition of HCV subgenomic RNA replication in Huh5-2 cells after 48 hrs by replicon assay; assay type: functional, organism-based, Hepacivirus hominis; conditions: Huh-5-2, 48 h
Summary of the method: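 Huh-5-2 cells (Huh-7-derived, genotype 1b subgenomic replicon with luciferase reporter) seeded at 5 × 10^3 per well in DMEM with 10% FBS, 37 °C, 5% CO2; compounds added next day, 48 h exposure; luciferase activity read. EC50 is the concentration reducing replication by 50%. Triplicate, mean of three experiments.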

[5] = Liver concentration in rat at 10 mg/kg, po after 2 hrs; assay type: ADME, organism-based; parameters: dose 10 mg/kg, route oral; conditions: read-out: Drug uptake
[6] = target: T2, DNA polymerase alpha catalytic subunit (Homo sapiens, UniProt P09884); test: Inhibition of DNA polymerase alpha
T2 sequence (P09884 whole entry): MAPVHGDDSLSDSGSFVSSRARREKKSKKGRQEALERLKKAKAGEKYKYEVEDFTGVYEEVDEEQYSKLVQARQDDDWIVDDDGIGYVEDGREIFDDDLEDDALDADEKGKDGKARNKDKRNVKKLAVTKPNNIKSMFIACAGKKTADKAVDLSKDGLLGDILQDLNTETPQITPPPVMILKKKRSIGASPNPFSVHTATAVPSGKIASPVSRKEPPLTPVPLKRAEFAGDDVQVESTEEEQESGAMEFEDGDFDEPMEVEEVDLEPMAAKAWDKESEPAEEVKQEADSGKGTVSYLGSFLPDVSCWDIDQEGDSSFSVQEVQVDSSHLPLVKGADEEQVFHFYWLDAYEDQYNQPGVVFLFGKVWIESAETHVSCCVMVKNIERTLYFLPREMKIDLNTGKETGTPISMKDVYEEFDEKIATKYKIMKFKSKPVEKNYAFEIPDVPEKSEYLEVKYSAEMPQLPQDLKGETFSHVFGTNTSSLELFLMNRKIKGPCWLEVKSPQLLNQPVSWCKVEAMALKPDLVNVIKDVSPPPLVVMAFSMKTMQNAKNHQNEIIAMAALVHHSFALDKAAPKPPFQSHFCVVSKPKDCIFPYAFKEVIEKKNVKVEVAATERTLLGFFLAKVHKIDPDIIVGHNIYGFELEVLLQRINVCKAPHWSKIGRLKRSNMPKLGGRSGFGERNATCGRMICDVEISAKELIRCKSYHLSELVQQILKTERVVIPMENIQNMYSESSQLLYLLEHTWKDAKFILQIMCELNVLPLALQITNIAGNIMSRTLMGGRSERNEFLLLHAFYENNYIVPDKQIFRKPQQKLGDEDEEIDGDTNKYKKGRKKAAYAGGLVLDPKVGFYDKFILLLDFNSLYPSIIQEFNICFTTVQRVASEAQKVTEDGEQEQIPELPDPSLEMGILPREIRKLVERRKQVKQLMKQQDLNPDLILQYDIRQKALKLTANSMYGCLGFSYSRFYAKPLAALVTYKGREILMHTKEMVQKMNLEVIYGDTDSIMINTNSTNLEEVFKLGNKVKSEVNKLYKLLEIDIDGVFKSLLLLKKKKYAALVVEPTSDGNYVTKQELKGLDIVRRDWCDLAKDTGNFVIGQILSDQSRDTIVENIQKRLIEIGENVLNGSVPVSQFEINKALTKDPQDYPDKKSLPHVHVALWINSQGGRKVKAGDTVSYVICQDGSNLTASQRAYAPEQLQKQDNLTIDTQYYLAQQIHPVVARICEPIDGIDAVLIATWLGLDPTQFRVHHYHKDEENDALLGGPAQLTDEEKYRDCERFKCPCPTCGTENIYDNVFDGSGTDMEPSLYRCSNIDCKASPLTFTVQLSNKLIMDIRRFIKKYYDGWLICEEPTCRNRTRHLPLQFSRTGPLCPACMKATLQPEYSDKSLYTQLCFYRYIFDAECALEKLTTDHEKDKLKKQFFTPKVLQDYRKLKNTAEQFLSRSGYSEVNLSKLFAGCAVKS

Cytochrome P450 2C9 [7] = target: T3, Cytochrome P450 2C9 (Homo sapiens, UniProt P11712); test: Inhibition of CYP450 2C9; assay type: ADME
T3 sequence (P11712 whole entry): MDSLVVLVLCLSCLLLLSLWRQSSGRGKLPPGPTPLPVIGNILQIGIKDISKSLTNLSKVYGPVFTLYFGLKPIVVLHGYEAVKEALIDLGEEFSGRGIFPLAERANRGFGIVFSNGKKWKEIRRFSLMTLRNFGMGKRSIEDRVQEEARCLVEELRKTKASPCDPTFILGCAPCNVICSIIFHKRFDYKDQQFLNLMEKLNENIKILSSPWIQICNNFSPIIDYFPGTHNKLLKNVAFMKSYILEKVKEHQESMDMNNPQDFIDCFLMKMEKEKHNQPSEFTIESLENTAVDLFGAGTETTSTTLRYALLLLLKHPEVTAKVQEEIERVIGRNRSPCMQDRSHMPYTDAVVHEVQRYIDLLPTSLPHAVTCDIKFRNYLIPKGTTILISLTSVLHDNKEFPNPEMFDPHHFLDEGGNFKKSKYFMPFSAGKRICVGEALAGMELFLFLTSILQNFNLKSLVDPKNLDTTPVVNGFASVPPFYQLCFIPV

Cytochrome P450 2C9 [8] = target: T3, Cytochrome P450 2C9; test: Induction of CYP450 2C9; assay type: ADME
[9] = target: T1, RNA-directed RNA polymerase; test: Inhibition of HCV 1b BK six His-tagged C-terminal truncated 544 amino acid NS5B RNA dependent RNA polymerase; parameters: species or system Hepatitis C virus subtype 1b
Summary of the method: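 HCV genotype 1b (BK) NS5B lacking 47 C-terminal residues, His6-tagged, E. coli-expressed; 7 nM enzyme with 5 µg HCV 3′X RNA template-primer, 50 µM each ATP/GTP/CTP, 2 µM UTP plus [3H]-UTP; pH 7.5 Tris, 5 mM MgCl2. Compounds in DMSO (5% final). 60 min at 25 °C; TCA-precipitable radioactivity read. Triplicate, mean of three experiments.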

Cytochrome P450 2D6 = Cytochrome P450 2D6 (Homo sapiens, UniProt P10635); test: Inhibition of CYP450 2D6; assay type: ADME
Sequence of Cytochrome P450 2D6 (P10635 whole entry): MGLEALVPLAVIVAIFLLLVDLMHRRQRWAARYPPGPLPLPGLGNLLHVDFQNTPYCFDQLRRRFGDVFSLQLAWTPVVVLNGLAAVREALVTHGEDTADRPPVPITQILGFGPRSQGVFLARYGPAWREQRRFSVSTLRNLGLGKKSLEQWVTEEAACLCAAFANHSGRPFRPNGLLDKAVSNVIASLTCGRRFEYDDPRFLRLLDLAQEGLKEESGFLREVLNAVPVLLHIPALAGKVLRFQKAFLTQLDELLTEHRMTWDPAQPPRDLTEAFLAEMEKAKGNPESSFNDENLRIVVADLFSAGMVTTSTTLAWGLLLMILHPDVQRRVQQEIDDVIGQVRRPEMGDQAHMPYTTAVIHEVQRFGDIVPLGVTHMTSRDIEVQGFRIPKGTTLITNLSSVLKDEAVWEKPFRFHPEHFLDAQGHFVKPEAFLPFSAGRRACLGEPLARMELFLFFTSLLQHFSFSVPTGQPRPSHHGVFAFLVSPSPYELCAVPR

T1 sequence (O39930 whole entry): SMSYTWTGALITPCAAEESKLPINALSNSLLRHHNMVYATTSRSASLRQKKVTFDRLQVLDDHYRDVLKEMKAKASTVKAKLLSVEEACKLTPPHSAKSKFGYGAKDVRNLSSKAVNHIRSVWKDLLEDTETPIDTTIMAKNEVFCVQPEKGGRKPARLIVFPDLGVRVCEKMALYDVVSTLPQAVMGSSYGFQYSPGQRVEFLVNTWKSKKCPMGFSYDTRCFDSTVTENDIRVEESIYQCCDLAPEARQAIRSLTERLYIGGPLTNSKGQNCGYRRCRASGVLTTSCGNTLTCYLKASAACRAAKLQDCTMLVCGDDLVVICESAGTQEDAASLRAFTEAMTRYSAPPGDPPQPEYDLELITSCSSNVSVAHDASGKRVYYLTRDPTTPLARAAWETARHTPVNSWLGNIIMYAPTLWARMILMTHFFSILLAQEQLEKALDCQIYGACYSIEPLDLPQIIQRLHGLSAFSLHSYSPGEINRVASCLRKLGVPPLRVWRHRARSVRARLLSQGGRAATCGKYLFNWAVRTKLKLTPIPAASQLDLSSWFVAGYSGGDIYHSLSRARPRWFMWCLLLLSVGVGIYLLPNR

O=C(O)c1ccc2c(c1)nc(-c1ccc(OCc3cc(N4CCCC4=O)ccc3-c3ccc(Cl)cc3)cc1F)n2C1CCCCC1
IC50 [1]: 6.4 µM
IC50 [2]: > 10 µM
Activity (Cytochrome P450 3A4): Not Active
IC50 (DNA polymerase beta): > 10 µM
selectivity ratio [3]: 78
concentration at 2 h [4]: 4.5 µM
EC50 (Hepatitis C virus): 0.32 µM
concentration at 2 h [5]: 78.5 µM
IC50 [6]: > 10 µM
Inhibition (Cytochrome P450 2C9 [7]): Not Active
Activity (Cytochrome P450 2C9 [8]): Not Active
IC50 [9]: 0.017 µM
Inhibition (Cytochrome P450 2D6): Not Active
